# Assay results from different studies.
Structure (SMILES),cell line,assay,test system,setting,measurement,result
CC(C)Cn1c(=O)n(C)c(=O)c2c(-c3cncn3C)n(Cc3cccc4ccccc34)nc21,HEK293,"cell growth or viability, MTT",,24 h,CC50,> 200 µM
CCS(=O)(=O)Nc1cccc(-c2cn(C)c(=O)c3ccccc23)c1,MDCK-MDR1,,Caco-2,,Papp,15 ×10⁻⁶ cm/s
O=C(Sc1cccccc1=O)c1ccc(C(F)(F)F)cc1,HepDES19,"cell growth or viability, MTS",,72 h,CC50,56.1 µM
Cc1ccc2c(c1C)NC(=O)[C@]21NN=C(c2ccccc2)S1,HEK293,"cell growth or viability, MTT",,24 h,CC50,100 µM
Cc1ccc2c(=O)n(-c3ccc(F)cc3)c(CCN3C(=O)c4cccc(OC(C)C)c4C3=O)nc2c1,MDCK-MDR1,,Caco-2,"1 µM, 90 min, pH 7.4",Papp A→B,30 ×10⁻⁶ cm/s
CC1c2cc(c(O)c(O)c2O)C(C)c2cc(c(O)c(O)c2O)C(C)c2cc(c(O)c(O)c2O)C(C)c2cc1c(O)c(O)c2O (stereo not drawn),HEK293,"cell growth or viability, ATP luminescence",,24 h,CC50,102 µM
Cn1cnc2c1c(=O)n(CC(=O)Nc1c(Cl)cccc1Cl)c(=O)n2C,NCI-H1975,"cell growth or viability, MTT",,6.3 µg,viability,56.1%
O=c1cccccc1SSc1cccccc1=O,HepDES19,"cell growth or viability, MTS",,72 h,CC50,9.6 µM
CCS(=O)(=O)Nc1ccc(OCCOCCOCCOCCOc2ccc(NS(=O)(=O)CC)cc2-c2cn(C)c(=O)c3ccccc23)c(-c2cn(C)c(=O)c3ccccc23)c1,MDCK-MDR1,,Caco-2,,Papp,0.13 ×10⁻⁶ cm/s
O=C(O)/C=C/C=C/c1cccc(Oc2cc(Cl)cc(Cl)c2)c1,HEK293,"cell growth or viability, MTT",,24 h,CC50,> 200 µM
O=C(Sc1cccccc1=O)c1ccccc1C(F)(F)F,HepDES19,"cell growth or viability, MTS",,72 h,CC50,8.6 µM
CC1c2cc(c(O)cc2O)C(C)c2cc(c(O)cc2O)C(C)c2cc(c(O)cc2O)C(C)c2cc1c(O)cc2O (stereo not drawn),HEK293,"cell growth or viability, MTT",,24 h,CC50,14.9 µM
CN1CCC(NCc2cccc(-c3ccc(S(=O)(=O)NCc4ccccc4)cc3)c2)CC1,HEK293,"cell growth or viability, MTT",,24 h,CC50,32.3 µM
COC(=O)c1ccccc1-c1c2ccc(=N)cc-2oc2cc(N)ccc12,MDR1,,MDCK-MDR1,"5 µM, 2 h, pH 7.4",efflux ratio,4.92
COc1ccc2cc3[n+](cc2c1OC)CCc1cc2c(cc1-3)OCO2,MDCK-MDR1,,Caco-2,"10 µg/mL, 4 h",Papp A→B,0.39 ×10⁻⁶ cm/s
